According to ChEMBL document CHEMBL4024760, “Specific Inhibition of Bacterial β-Glucuronidase by Pyrazolo[4,3-c]quinoline Derivatives via a pH-Dependent Manner To Suppress Chemotherapy-Induced Intestinal Toxicity” (J Med Chem, 2017):

Legend:
[1] = system: Escherichia coli; test: Inhibition of N-terminal His-tagged Escherichia coli beta-glucuronidase expressed in Escherichia coli BL21 (DE3) assessed as residual activity using pNPG as substrate at 10 uM preincubated for 30 mins followed by substrate addition measured after 1 hr relative to control
How it was run: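 Purified E. coli βG (20 ng) preincubated with 10 μM compound for 30 min at 37 °C in PBS pH 7.5 with 10% DMSO and 0.05% BSA. pNPG (20 mM stock) then added for 1 h, quenched with 2 N NaOH, and read at OD405. Result given as % activity versus a 10% DMSO control; n = 3.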

[2] = Inhibition of N-terminal His-tagged Escherichia coli beta-glucuronidase expressed in Escherichia coli BL21 (DE3) using pNPG as substrate preincubated for 30 mins followed by substrate addition measured after 1 hr
How it was run: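 Purified E. coli βG (20 ng) preincubated 30 min at 37 °C with compound (0.64–10 000 nM) in PBS pH 7.5 containing 10% DMSO and 0.05% BSA. pNPG (20 mM stock) then added for 1 h, quenched with 2 N NaOH, and pNP read at 405 nm. IC50 derived from a four-parameter curve fit; SD of n = 3.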

[3] = system: Escherichia coli; test: Toxicity against Escherichia coli BL21(DE3) assessed as effect on cell growth at 100 uM after 6 hrs
How it was run: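 BL21(DE3) E. coli (diluted to OD600 0.1 in LB after overnight growth) incubated with compound at a final 100 μM, shaking at 37 °C for 6 h. Growth measured by OD600; viability given as % of the untreated control.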

[4] = target: T1, beta-glucuronidase (Homo sapiens, UniProt P08236); test: Inhibition of N-terminal His-tagged human beta-glucuronidase expressed in Escherichia coli BL21 (DE3) assessed as residual activity using pNPG as substrate at 10 uM preincubated for 30 mins followed by substrate addition measured after 1 hr relative to control; settings: probe pNPG, read-out: Activity
T1 sequence (P08236 whole entry): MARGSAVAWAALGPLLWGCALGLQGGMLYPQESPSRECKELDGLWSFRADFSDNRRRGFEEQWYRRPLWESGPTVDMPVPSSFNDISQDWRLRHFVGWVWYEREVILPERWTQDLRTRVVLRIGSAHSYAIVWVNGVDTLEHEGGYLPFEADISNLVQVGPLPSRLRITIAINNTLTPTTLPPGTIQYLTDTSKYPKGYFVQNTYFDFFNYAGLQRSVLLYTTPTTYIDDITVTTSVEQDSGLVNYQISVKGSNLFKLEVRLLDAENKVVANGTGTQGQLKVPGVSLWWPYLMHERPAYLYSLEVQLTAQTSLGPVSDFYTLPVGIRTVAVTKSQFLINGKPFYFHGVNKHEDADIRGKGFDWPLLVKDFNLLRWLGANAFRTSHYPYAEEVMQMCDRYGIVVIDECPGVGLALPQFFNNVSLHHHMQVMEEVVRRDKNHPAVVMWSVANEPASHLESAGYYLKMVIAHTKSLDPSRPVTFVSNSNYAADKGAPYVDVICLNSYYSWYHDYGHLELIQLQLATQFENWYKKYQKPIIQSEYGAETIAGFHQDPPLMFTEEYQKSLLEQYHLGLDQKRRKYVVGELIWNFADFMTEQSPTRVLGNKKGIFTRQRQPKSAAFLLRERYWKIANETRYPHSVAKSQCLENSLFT

[5] = system: Escherichia coli BL21(DE3); test: Inhibition of beta-glucuronidase in Escherichia coli BL21 (DE3) using pNPG as substrate at 50 uM preincubated for 30 mins followed by substrate addition measured after 1 hr relative to control
How it was run: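 BL21(DE3) E. coli grown overnight and diluted to OD600 0.1 in LB. Cells treated with compound (50, 10 or 2 μM) for 30 min at 37 °C, then pNPG (40 mM stock) added for 1 h. Cells pelleted at 6000g; supernatant quenched with NaOH and read at OD405. Activity given as % of a 1% DMSO control.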

Row | SMILES | Activity [1] [%] | IC50 [2] [nM] | Activity [3] | activity at 1 h, 10 µM [4] [%] | inhibition [5] [%]
1 | Cc1ccc(Nc2nc3cc(F)ccc3c3[nH]nc(N)c23)cc1 | 6.84 | 38.1 | Toxic | 91.5 | > 80
2 | O=C1c2ccccc2-c2c(N3CCC(O)CC3)nc3ccccc3c21 | 74.9 |  |  | 80.6 | 
3 | COc1ccc(-c2cc3ccccc3nc2C2CC(c3cc(OC)c(OC)c(OC)c3)=NN2C(N)=S)cc1 (centres undefined) | 114 |  |  | 89.5 | 
4 | Nc1n[nH]c2c1c(Nc1ccc(Cl)cc1)nc1ccc(Br)cc12 | 16.4 | 18 | Toxic | 107 | > 80
5 | Nc1n[nH]c2c1c(O)nc1ccccc12 | 99 |  |  | 83 | 
6 | Nc1n[nH]c2c1c(Nc1cccc(O)c1)nc1ccccc12 | 6 | 884 |  | 78.3 | 
7 | CCOc1nc2ccccc2c2[nH]nc(N)c12 | 102 |  |  | 80.5 | 
8 | CC(=O)c1ccc(Nc2nc3ccccc3c3[nH]nc(N)c23)cc1 | 6 | 133 |  | 83.4 | 
9 | Nc1n[nH]c2c1c(Nc1ccccc1)nc1ccccc12 | 2.33 |  |  | 106 | 
10 | CCOC(=O)CN1C(=O)S/C(=C/c2ccc3cc(F)ccc3n2)C1=O | 111 |  |  | 87.9 | 
11 | CCN(CC)CCNC(=O)c1ccc(/N=C2/c3ccccc3C(=O)c3c2ccn3Cc2ccccc2)cc1 | 87.4 |  |  | 86.9 | 
12 | Nc1n[nH]c2c1c(Nc1ccc(Cl)cc1)nc1ccc(Cl)cc12 | 6.35 | 55.6 | Toxic | 88.2 | > 80
13 | Nc1n[nH]c2c1c(Nc1ccccc1Cl)nc1ccccc12 | 10.3 | 281 |  | 79.8 | 
14 | c1ccc2c(c1)c1nonc1c1ccoc21 | 111 |  |  | 82.7 | 
15 | Cc1ccc(Nc2nc3ccc(Cl)cc3c3[nH]nc(N)c23)cc1 | 6.13 | 14.4 | Toxic | 91.5 | > 80
16 | Cc1ccccc1Nc1nc2ccccc2c2[nH]nc(N)c12 | 14.8 | 673 |  | 93.6 | 
17 | Nc1n[nH]c2c1c(Nc1ccc([N+](=O)[O-])cc1)nc1ccccc12 | 46.5 | 9200 |  | 90.9 | 
18 | Cc1cccc2c1nc(Nc1ccc(Cl)cc1)c1c(N)n[nH]c12 | 9.04 | 238 |  | 88.3 | 
19 | Nc1n[nH]c2c1c(Nc1cccc(Cl)c1)nc1ccccc12 | 14.9 | 308 |  | 94.1 | 
20 | Fc1ccc(-c2cc(-c3ccc4cc(F)ccc4n3)n(-c3ccccc3)n2)cc1 | 113 |  |  | 88.9 | 
21 | O=C1S/C(=C/c2ccc3cc(F)ccc3n2)C(=O)N1CCN1CCCCC1 | 107 |  |  | 96.5 | 
22 | COc1cc(C(=O)C2CC2c2ccc3ccccc3n2)cc(OC)c1OC (centres undefined) | 112 |  |  | 85.4 | 
23 | O=C(O)[C@@H](O)[C@H]1OC(=O)[C@H](O)[C@H]1O [D-SACCHARIC ACID 1,4-LACTONE] | 75.7 | > 10000 |  | 33.5 | 
24 | Cc1cc2c(n1CCCN(C)CCCn1c(C)cc3c1C(=O)c1ccccc1C3=O)C(=O)c1ccccc1C2=O | 73.5 |  |  | 79.8 | 
25 | NC(=S)N/N=C/c1ccc2cc(F)ccc2n1 | 112 |  |  | 78.5 | 

Row | SMILES | Activity [1] [%] | IC50 [2] [nM] | Activity [3] | activity at 1 h, 10 µM [4] [%] | inhibition [5] [%]
26 | Nc1n[nH]c2c1c(Nc1ccccc1O)nc1ccccc12 | 12 | 613 |  | 85.6 | 
27 | Cc1cccc(Nc2nc3ccccc3c3[nH]nc(N)c23)c1 | 80.7 | > 10000 |  | 86.5 | 
28 | Nc1n[nH]c2c1c(N)nc1ccccc12 | 86.3 |  |  | 83.9 | 
29 | Nc1ccc(Nc2nc3ccccc3c3[nH]nc(N)c23)cc1 | 11.3 | 598 |  | 62.2 | 
30 | COc1cc(/C=C2\CN(C(=O)CN(C)C)C/C(=C\c3cc(OC)c(OC)c(OC)c3)C2=O)cc(OC)c1OC | 34.1 |  |  | 92.4 | 
31 | O=C1S/C(=C/c2ccc3cc(F)ccc3n2)C(=O)N1CCN1CCCC1 | 99.2 |  |  | 102 | 
32 | Fc1ccc(-c2cc(-c3ccc4cc(F)ccc4n3)nn2-c2ccccc2)cc1 | 114 |  |  | 82.2 | 
33 | CNC(=S)N/N=C1\C(=O)c2ccccc2-c2occc21 | 104 |  |  | 86.8 | 
34 | COc1ccc(-c2cc3cc(F)ccc3nc2/C=C2\SC(=O)NC2=O)cc1 | 99.1 |  |  | 84.6 | 
35 | Nc1n[nH]c2c1c(Nc1ccc(Cl)cc1)nc1ccccc12 | 4.57 | 34.8 | Toxic | 98.8 | > 80
36 | CCOc1ccc(NC(=S)N(CCO)Cc2cc3cc(C)cc(C)c3[nH]c2=O)cc1 | 8.83 | 846 |  |  | 
37 | Nc1n[nH]c2c1c(Nc1ccc(O)cc1)nc1ccccc12 | 8.67 | 626 |  | 106 | 
38 | CCOC(=O)CSc1nc2ccccc2c2sc(C(=O)OCC)c(N)c12 | 101 |  |  | 108 | 
39 | Cc1ccc(Nc2nc3ccc(Br)cc3c3[nH]nc(N)c23)cc1 | 12.1 | 55.3 | Toxic | 97.9 | > 80
40 | O=C1NC(=O)/C(=C\c2ccc3cc(F)ccc3n2)S1 | 115 |  |  | 88.9 | 
41 | Cc1ccc(Nc2nc3c(C)cccc3c3[nH]nc(N)c23)cc1 | 6.8 | 24.7 |  | 85.7 | 
42 | COc1cc(/C=C2\CNC/C(=C\c3cc(OC)c(OC)c(OC)c3)C2=O)cc(OC)c1OC | 111 |  |  | 107 | 
43 | Fc1ccc2nc(/C=N/NC3=NCCN3)ccc2c1 | 112 |  |  | 99 | 
44 | Nc1n[nH]c2c1cnc1ccccc12 | 99.3 |  |  | 79.4 | 
45 | COc1ccc(-c2nc3c4ccoc4c4ccccc4c3[nH]2)cc1 | 112 |  |  | 85.4 | 
46 | O=C(O)CN1C(=O)S/C(=C/c2ccc3cc(F)ccc3n2)C1=O | 109 |  |  | 85.9 | 
47 | Nc1n[nH]c2c1c(Nc1ccc(C(F)(F)F)cc1)nc1ccccc12 | 5.66 | 98.2 |  | 101 | 
48 | Nc1n[nH]c2c1c(Nc1ccc(Cl)cc1)nc1cc(F)ccc12 | 6.78 | 29.6 |  | 92.8 | 
49 | CN(C)CCCN1C(=O)S/C(=C/c2ccc3cc(F)ccc3n2)C1=O | 112 |  |  | 80.2 | 
50 | Nc1n[nH]c2c1c(Nc1ccc(C(=O)O)cc1)nc1ccccc12 | 19 | 154 |  | 102 | 
